Laboratory results reported in ChEMBL document CHEMBL4477191, “Haliclonadiamine Derivatives and 6-epi-Monanchorin from the Marine Sponge Halichondria panicea Collected at Iriomote Island” (J Nat Prod, 2016).
Where a name gives a salt, the structure may show the parent alone. Active and inactive are the calls of the source. The rule behind the calls is not given here.

What was measured:
Huh-7 = assay: Cytotoxicity against human HuH7 cells assessed as reduction in cell viability after 72 hrs by WST-1 assay; assay type: functional, cell-based; conditions: Huh-7, 72 h
In short: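 Cells seeded at 1 × 10^4 per well, cultured overnight, then exposed to compound for 72 h. WST-1 (0.5 mM) with 1-PMS (0.02 mM) in medium added for 60 min at 37 °C. Absorbance read at 438 nm, reference 620 nm. Viability expressed as percent of 0.1% EtOH-treated controls. IC50 reported.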

[1] = test system: Mycolicibacterium smegmatis; assay: Antimycobacterial activity against Mycobacterium smegmatis NBRC 3207 at 10 ug/disc after 2 days by paper disc method; assay type: functional; conditions: NBRC 3207, 48 h, read-out: IZ
In short: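 Paper disc diffusion. Strain kept in 20% glycerol at −80 °C, then grown 2 days at 37 °C in Middlebrook 7H9 broth with 0.05% polysorbate 80, 0.5% glycerol and 10% OADC. Adjusted to 1.0 × 10^6 CFU/mL and spread on the same medium with 1.5% agar. Sample in CH3OH dried onto 6 mm discs. Plates incubated 37 °C, 2 days. Inhibition zone read in mm. Streptomycin sulfate (5 μg/disc) positive control; CH3OH negative control.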

[2] = test system: Mycolicibacterium smegmatis; assay: Antimycobacterial activity against Mycobacterium smegmatis NBRC 3207 at 5 ug/disc after 2 days by paper disc method; assay type: functional; conditions: NBRC 3207, 48 h, read-out: IZ
In short: (§1)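 Strain stored in 20% glycerol at −80 °C. Grown in Middlebrook 7H9 broth with 0.05% polysorbate 80, 0.5% glycerol and 10% OADC at 37 °C for 2 days, then adjusted to 1.0 × 10^6 CFU/mL and spread on the same medium with 1.5% agar. Samples in CH3OH dried onto 6 mm filter discs, incubated 37 °C for 2 days. Read-out is inhibition zone (mm). Streptomycin sulfate 5 μg/disc as positive control, CH3OH as negative control.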

[3] = test system: Mycolicibacterium smegmatis; assay: Antimycobacterial activity against Mycobacterium smegmatis NBRC 3207 at 10 to 20 ug/disc after 2 days by paper disc method; assay type: functional, organism-based; in short: as §1

Structure (SMILES) | IC50 (Huh-7) [µM] | zone of inhibition at 10 µg/disc [1] [mm] | zone of inhibition at 5 µg/disc [2] [mm] | inhibition [3]
COc1cccc2c1C(=O)c1c(O)c3c(c(O)c1C2=O)C[C@@](O)(C(=O)CO)C[C@@H]3O[C@H]1C[C@H](N)[C@H](O)[C@H](C)O1 [DOXORUBICIN] | 0.4 | – | – | –
C1=C\[C@H]2[C@@H]3CCCC[C@H]3C[C@@H]2NCCCN[C@@H]2C[C@@H]3CCCC[C@H]3[C@@H]2/C=C/1 | > 10 | 12 | – | –
C1=C/[C@H]2[C@@H]3CCCC[C@H]3C[C@H]2NCCCN[C@@H]2C[C@@H]3CCCC[C@H]3[C@@H]2/C=C/1 | 3.9 | 12 | – | –
CN[C@@H]1[C@H](O[C@H]2[C@H](O[C@H]3[C@H](O)[C@@H](O)[C@H](N=C(N)N)[C@@H](O)[C@@H]3N=C(N)N)O[C@@H](C)[C@]2(O)C=O)O[C@@H](CO)[C@H](O)[C@H]1O [STREPTOMYCIN SULFATE] | – | – | 30 | –
CCCCC[C@@H]1O[C@@H]2CC[C@H]1NC(=N)N2 | > 10 | – | – | inactive
CCCCC[C@H]1O[C@@H]2CC[C@H]1NC(=N)N2 | > 10 | – | – | inactive
N[C@@H]1C[C@@H]2CCCC[C@H]2[C@@H]1/C=C/C=C\[C@H]1[C@@H]2CCCC[C@H]2C[C@@H]1N | 7.2 | 8 | – | –
C1=C\[C@H]2[C@@H]3CCCC[C@H]3C[C@H]2NCCCN[C@H]2C[C@@H]3CCCC[C@H]3[C@@H]2/C=C/1 | 6.7 | 7 | – | –
C1=C/[C@H]2[C@@H]3CCCC[C@H]3C[C@@H]2NCCCN[C@@H]2C[C@@H]3CCCC[C@H]3[C@@H]2/C=C/1 [HALICLONADIAMINE] | 3.6 | 16 | – | –
N[C@@H]1C[C@@H]2CCCC[C@H]2[C@@H]1/C=C\C=C\[C@H]1[C@@H]2CCCC[C@H]2C[C@@H]1N | 7.8 | 7 | – | –
